H9c2 protect – cardioprotection against H2O2-induced cell death, primary screen, uHTS, H9c2 cells, ATPLite luminescence. AID 588492, 2011. protection from H2O2 cell death, % at 20 µM. H9c2 cardiomyocytes, H2O2 injury protection, 2 h. actives 0.63% (n = 360,000);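 active means compounds giving at least 50% protection of heart cells from peroxide-induced death in the single-dose screen, raw or plate-pattern-corrected value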;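 further: 0% = DMSO wells with peroxide and 100% = DMSO wells without peroxide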
Neddylation inh – inhibitors of cullin neddylation, primary screen, biochemical, TR-FRET, uHTS, NAE and Ubc12; inhibition, % at 25 µM; actives 0.58% (n = 360,000); in the data active means inhibition above about 36%
ARFGAP1 inh – inhibitors of rat ARFGAP1 GAP activity, primary screen, biochemical, fluorescence polarization, GDP tracer; ADP-ribosylation factor GTPase-activating protein 1 (Rattus norvegicus), Q62848; Arfgap1-stimulated ARF1 GTP hydrolysis, GDP FP detection; inhibition, % at 16.5 µM; actives 0.26% (n = 360,000);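 active means inhibition above a per-plate limit, mean inhibition of low control wells plus 3 SD, cut at about 25% in these data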;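 further: 0% = DMSO wells with enzyme and 100% = wells lacking Arfgap1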
Target sequence (Q62848 1-136 limits assumed): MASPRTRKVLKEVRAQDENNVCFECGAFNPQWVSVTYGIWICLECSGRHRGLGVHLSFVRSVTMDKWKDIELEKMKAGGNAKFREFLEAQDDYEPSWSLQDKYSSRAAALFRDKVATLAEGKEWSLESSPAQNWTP
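Replicates: Single well per compound | Assay system: Truncated rat Arfgap1 GAP domain | Control set: No-Arfgap1 wells (100%) versus DMSO full-reaction wells (0%) | Times: Enzyme reaction 120 min at 25 °C after 20 min preincubation | Reagent: Human ARF1(Δ1-17)-GTP substrate | Measured by: Tracer-displacement fluorescence polarization with EDTA stop, 620/688 nm | Measure: Percent inhibition of Arfgap1-stimulated GTP hydrolysis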
ASAP1 inh – inhibitors of human ASAP1 ArfGAP activity, primary screen, biochemical, fluorescence polarization | Arf-GAP with SH3 domain, ANK repeat and PH domain-containing protein 1 (Homo sapiens), … | ASAP1-stimulated ARF1 GTP hydrolysis, GDP FP detection | inhibition, % at 16.5 µM | actives 0.19% (n = 360,000) | AID 624377, 2012; in the data active means inhibition above about 25%;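 further: 0% = vehicle with enzyme and substrate and 100% = no enzyme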
ARFGAP1 confirm – ARFGAP1 inhibitor hit confirmation, biochemical, fluorescence polarization, triplicate; shares compounds with ARFGAP1 inh; ARFGAP1-stimulated ARF1 GTP hydrolysis, GDP tracer FP; inhibition, % at 16.5 µM; actives 30% (n = 890); AID 651608, 2012;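 active means average inhibition over triplicates above the hit cutoff set in the earlier primary screen, cut at about 25% in these data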;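 further: 0% = Arfgap1 plus ARF1-GTP with DMSO and 100% = wells lacking Arfgap1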
Target sequence (Q62848 whole entry, looked up): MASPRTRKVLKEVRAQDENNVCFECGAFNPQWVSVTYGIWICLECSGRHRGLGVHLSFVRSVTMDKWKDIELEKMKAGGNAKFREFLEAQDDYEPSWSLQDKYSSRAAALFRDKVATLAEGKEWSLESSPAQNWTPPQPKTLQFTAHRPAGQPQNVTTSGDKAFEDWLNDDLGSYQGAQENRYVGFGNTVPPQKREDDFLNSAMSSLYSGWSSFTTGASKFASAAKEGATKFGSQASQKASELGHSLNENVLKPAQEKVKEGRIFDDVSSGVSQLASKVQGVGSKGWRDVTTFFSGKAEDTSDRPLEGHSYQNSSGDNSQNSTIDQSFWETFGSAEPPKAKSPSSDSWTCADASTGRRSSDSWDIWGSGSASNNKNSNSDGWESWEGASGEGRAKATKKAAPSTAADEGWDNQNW
Active calls of the source: *; i = inactive; . = no result shown. This is a sample that favours compounds with a hit; in the whole collection about 1.6% have one here.

SMILES	H9c2 protect	Neddylation inh	ARFGAP1 inh	ASAP1 inh	ARFGAP1 confirm
CSCCC(NC(=O)c1ccccc1Cl)C(=O)NCCOc1ccc(C)cc1 (stereo not drawn)	0.1	4.1	-5.5	-4.4	.
Cc1[nH]nc2c1C(c1ccccc1)C1=C(CC(C)(C)CC1=O)N2 (stereo not drawn)	10.9	i	-11.7	10.4	.
Cc1ccccc1NC(=O)NCCCN1CCCC1	-3.1	9.7	25.6*	-1.8	-5.4
CCc1ccc(S(=O)(=O)Nc2cc(SCC(=O)O)c(O)c3ccccc23)cc1	-31.6	-23.4	13.7	-1.2	.
CC(=O)c1c(C)[nH]c(C(=O)OCc2nc3ccsc3c(=O)[nH]2)c1C	24.1	3.8	4.3	-4.7	.
CCCc1ccc(Oc2c(-c3ccc(O)c(C)c3O)n[nH]c2C)cc1	-8.0	-3.0	7.7	-2.0	.
O=C(c1cc2c(=O)oc3ccccc3c2s1)N1CCOCC1	3.8	-12.8	10.1	-11.6	.
COc1cc2c(cc1OC)C(C)N(C(=O)c1cc3c(s1)-c1ccccc1OC3)CC2 (stereo not drawn)	-23.2	.	24.8*	3.8	5.4
CC(=O)n1c(=O)c2ccccc2c(=O)n1-c1ccccc1	9.1	3.9	32.0*	12.2	2.4
NS(=O)(=O)c1ccc(CCNC(=O)CNS(=O)(=O)c2cccc(Br)c2)cc1	1.1	-3.6	28.2*	2.6	-2.3
CC(C)NC(=O)C1(C)CCN1C(=O)C(c1ccccc1)c1ccccc1 (stereo not drawn)	5.4	-4.3	3.1	0.6	.
COC(=O)C1=C(C)N(Cc2ccccc2C(F)(F)F)C(=NCc2ccccc2C(F)(F)F)NC1c1ccc(F)cc1 (stereo not drawn)	.	.	13.9	-11.4	.
COc1ccc(C(=O)N/N=C/c2cc(Br)ccc2O)cc1OC	59.5*	9.2	32.6*	13.0	50.0*
CC(OC(=O)c1cc2c(s1)CCCCC2)C(=O)NC(N)=O (stereo not drawn)	-9.3	-55.7	28.4*	-11.6	-3.6
O=C(NCCN1CCC(n2c(=O)[nH]c3ccccc32)CC1)C(c1ccccc1)c1ccccc1	.	-7.7	16.0	3.2	.
O=C(CSc1nnc(-c2cccnc2)o1)Oc1ccccc1	26.9	-2.6	-1.7	8.2	.
COc1cccc(/C=C/c2nc3c(cnn3-c3ccccc3)c(=O)[nH]2)c1	1.5	.	27.7*	16.6	4.7
Cc1onc(-c2ccccc2)c1C(=O)NCC1CCN(C(=O)C(=O)c2cccs2)CC1	.	.	4.4	-9.0	.
Cc1ccc(/C=N/N(Cc2ccccc2)c2ccccc2)o1	-4.6	5.6	32.9*	0.5	1.6
CC1(C)c2[nH]c3ccccc3c2C[C@H]2C(=O)N(Cc3cccc(F)c3)C(=O)N21	-5.6	-15.9	9.2	6.0	.
CC(C)C[C@H]1CN(CCCC[C@H]2CNC(=O)C(=O)N2CC2CCCCC2)C(=O)C(=O)N1CCc1ccc(O)cc1	.	0.6	0.9	-13.0	.
COC(=O)c1ccc(-c2cccc(CN3CCN(c4ncc(Cc5ccccc5)cn4)CC3)c2)cc1	.	.	4.5	-8.3	.
O=C1NC(c2ccc(Br)cc2)c2c(-c3ccccc3)n[nH]c21 (stereo not drawn)	.	.	5.8	7.0	.
CC(C)Oc1ccc(CCC(=O)N/N=C/c2ccc3c(c2)OCO3)cc1	-10.7	-12.7	31.6*	0.6	-1.3
CS(=O)(=O)N1CCCC(C(=O)NCc2ccc(F)cc2)C1 (stereo not drawn)	1.4	-3.5	27.2*	-5.6	2.9
SMILES	H9c2 protect	Neddylation inh	ARFGAP1 inh	ASAP1 inh	ARFGAP1 confirm
COc1ccc(C(c2oc(CO)cc(=O)c2O)c2oc(CO)cc(=O)c2O)cc1OC	-0.1	-0.1	26.9*	6.0	1.3
COC(=O)[C@]1(CC(C)C)NC=C(C(=O)c2ccccc2)[C@@H]1c1cccc(C(F)(F)F)c1	.	.	5.0	3.1	.
O=S1(=O)c2cc(Cl)ccc2N2CC[C@H](C2)N1Cc1ccc(Cl)c(Cl)c1	.	.	-0.1	3.8	.
COc1ccc(CCn2c(SCC(=O)Nc3cc(C)on3)nc3ccsc3c2=O)cc1OC	3.6	-96.0	37.4*	13.2	34.8*
O=C(N/N=C/c1ccc2c(c1)OCO2)c1ccc(NC(=O)c2ccc(F)cc2)cc1	5.8	.	24.7*	16.4	14.6
CCc1cc2c(nc1CC)CCCN2CCOC	.	.	7.0	-14.1	.
O=C1c2ccccc2C(Nc2ccc3c(c2)OCCO3)N1c1ccc(Cl)cn1 (stereo not drawn)	-5.6	0.3	25.4*	1.9	2.3
COc1ccc(-c2cc3cc(OC)c(OC)cc3cn2)cc1	-4.5	.	29.1*	15.7	30.8*
CCCc1ccc(Oc2cn[nH]c2-c2ccc(O)c(C)c2O)cc1	-22.0	5.0	27.1*	14.0	31.4*
COc1cc(Cl)cc(/C=N\NC(=O)c2ccc3c(c2)OCO3)c1O	22.0	34.1	34.0*	5.5	42.9*
CCC(C)C(=O)Nc1nc(C)c(-c2csc(Nc3cc(Cl)ccc3OC)n2)s1 (stereo not drawn)	-16.4	-18.3	30.6*	9.9	10.0
COc1cc(C#Cc2c(-c3cncn3C)n(C)c3ccc(-c4ccc5cc[nH]c5c4)cc23)cc(OC)c1	1.6	.	31.8*	20.8	21.2
COc1ccc(-n2c(=O)c3c4c(sc3n3cnnc23)CC(C)CC4)cc1 (stereo not drawn)	5.8	-7.9	26.8*	16.5	61.9*
CCOc1ccc(-n2c(SCc3ccc([N+](=O)[O-])cc3)nnc2-c2ccccc2)cc1	-8.0	-11.7	33.4*	6.0	-2.1
O=C(COc1ccc(Cl)cc1)Nc1ccc2c(c1)CCC2	-8.3	6.9	29.6*	-6.6	8.2
COC(=O)C1=C(C)N(Cc2cccc(C(F)(F)F)c2)C(=NCc2ccc(C(F)(F)F)cc2)NC1c1cccc(F)c1 (stereo not drawn)	.	.	29.4*	2.7	5.6
Cc1ccccc1/C=N/Nc1nc2ccccc2[nH]1	7.8	11.7	-1.2	-5.4	.
COc1ccc(C2CC(=O)C(c3ccc4ccccc4c3)=CN2Cc2ccccc2)cc1 (stereo not drawn)	.	.	0.3	-6.4	.
Cc1ccc(/C=N/NC(=O)C2COc3ccccc3O2)s1 (stereo not drawn)	8.2	-10.5	5.2	-3.3	.
Cc1cccc2cccnc12	5.7	2.2	5.0	-12.0	.
COC(=O)c1c(NC(=O)C2CC=CCC2C(=O)O)sc(C(N)=O)c1C (stereo not drawn)	7.1	-0.6	25.2*	2.1	4.1
Cc1ccc(OCC(=O)Nc2ccc(CN3CCOCC3)cc2)cc1C	-6.8	10.1	-7.5	-3.5	.
